The values below come from PMC3544975 (Biochemical and biophysical research communications, 2012).

Where two headings read alike, the source gives them in different places.

For experiment [1], the target named is T1, human PMK (Homo sapiens, UniProt Q15126).
T1 sequence (Q15126 1-192): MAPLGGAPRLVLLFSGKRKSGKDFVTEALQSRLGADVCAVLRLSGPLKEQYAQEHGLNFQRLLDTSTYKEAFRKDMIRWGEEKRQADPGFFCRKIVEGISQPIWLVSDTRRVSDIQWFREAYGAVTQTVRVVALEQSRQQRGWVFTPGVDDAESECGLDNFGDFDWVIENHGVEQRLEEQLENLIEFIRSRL
To be noted: read-out: affinity of natural substrates; cited from earlier work.

The target of experiment [2] is T1, human PMK. Put plainly: Fluorescence titration. The experiment is classed as binding. The method in brief: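 N-terminally His6-tagged human PMK was expressed in E. coli BL21(DE3) Rosetta and purified on Ni-Sepharose. Titration used 5 µM PMK in 20 mM potassium phosphate, 5 mM DTT, 100 mM KCl, 10% glycerol, pH 6.5, at 25 °C. Excitation was 295 nm, with emission recorded over 300–400 nm. The bound-minus-free intensity difference was fitted against ligand concentration to a one-site specific binding equation.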

Turning to `Nc1ncnc2c1ncn2[C@@H]1O[C@H](COP(=O)(O)OP(=O)(O)O)[C@@H](O)[C@H]1O` [ADP, adenosine diphosphate], the Kd at human PMK [1] is 19.9 ± 9 µM.

At human PMK [2], `O=c1cc(-c2ccc(O)c(O)c2)oc2cc(O)cc(O)c12` [luteolin] had a Kd of 61 ± 19.5 µM.

As to `Nc1ncnc2c1ncn2[C@@H]1O[C@H](COP(=O)(O)OP(=O)(O)OP(=O)(O)O)[C@@H](O)[C@H]1O` [ATP, adenosine-5'-triphosphate], on human PMK [1], the Kd is 29 ± 6 µM.
